# Key:
# [1] = molecular target: T1, Dual specificity protein kinase TTK (Homo sapiens, UniProt P33981); test: Inhibition of amino terminal GST-fused full length human TTK using His6-SUMO-TTK-N as substrate preincubated for 15 mins prior to ATP addition by indirect ELISA detection system
# T1 sequence (P33981 whole entry): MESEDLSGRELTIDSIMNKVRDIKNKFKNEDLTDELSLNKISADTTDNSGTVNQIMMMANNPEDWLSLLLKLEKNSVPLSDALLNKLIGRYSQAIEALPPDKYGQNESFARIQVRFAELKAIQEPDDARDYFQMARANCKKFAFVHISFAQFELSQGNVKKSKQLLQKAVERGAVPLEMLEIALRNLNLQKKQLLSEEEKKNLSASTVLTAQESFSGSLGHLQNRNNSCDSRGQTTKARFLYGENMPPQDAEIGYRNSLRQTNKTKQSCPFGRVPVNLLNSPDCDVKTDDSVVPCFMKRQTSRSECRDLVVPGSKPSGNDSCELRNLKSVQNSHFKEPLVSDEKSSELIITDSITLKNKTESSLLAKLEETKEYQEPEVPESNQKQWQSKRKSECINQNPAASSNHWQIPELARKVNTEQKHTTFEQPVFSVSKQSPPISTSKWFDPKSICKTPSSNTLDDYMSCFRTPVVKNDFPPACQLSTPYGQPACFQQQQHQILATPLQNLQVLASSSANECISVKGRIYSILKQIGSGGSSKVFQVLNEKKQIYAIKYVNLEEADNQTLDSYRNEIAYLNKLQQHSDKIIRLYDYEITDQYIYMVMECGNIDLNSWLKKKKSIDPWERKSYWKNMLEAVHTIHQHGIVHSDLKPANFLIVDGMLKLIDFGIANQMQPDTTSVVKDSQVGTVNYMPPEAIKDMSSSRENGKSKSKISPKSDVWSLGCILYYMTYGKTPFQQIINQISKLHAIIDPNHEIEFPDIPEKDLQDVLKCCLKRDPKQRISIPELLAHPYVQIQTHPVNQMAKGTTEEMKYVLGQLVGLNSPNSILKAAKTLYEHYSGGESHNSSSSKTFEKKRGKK
# [2] = molecular target: T2, Aurora kinase B/Inner centromere protein (Homo sapiens, UniProt Q96GD4); test: Inhibition of AURKB/INCENP (unknown origin) preincubated for 15 mins prior to ATP addition by FRET-based homogenous assay; format: protein-complex assay
# T2 sequence (Q96GD4 whole entry): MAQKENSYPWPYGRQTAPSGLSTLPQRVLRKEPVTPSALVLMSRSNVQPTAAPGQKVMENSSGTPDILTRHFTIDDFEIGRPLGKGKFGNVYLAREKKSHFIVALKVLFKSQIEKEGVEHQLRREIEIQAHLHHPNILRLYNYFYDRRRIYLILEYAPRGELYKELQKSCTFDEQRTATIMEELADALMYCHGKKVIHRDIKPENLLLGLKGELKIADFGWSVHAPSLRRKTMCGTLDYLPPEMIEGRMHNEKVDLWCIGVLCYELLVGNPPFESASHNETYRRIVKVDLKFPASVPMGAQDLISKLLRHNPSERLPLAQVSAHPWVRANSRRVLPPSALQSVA
# T2 sequence (Q9NQS7 whole entry, further chain): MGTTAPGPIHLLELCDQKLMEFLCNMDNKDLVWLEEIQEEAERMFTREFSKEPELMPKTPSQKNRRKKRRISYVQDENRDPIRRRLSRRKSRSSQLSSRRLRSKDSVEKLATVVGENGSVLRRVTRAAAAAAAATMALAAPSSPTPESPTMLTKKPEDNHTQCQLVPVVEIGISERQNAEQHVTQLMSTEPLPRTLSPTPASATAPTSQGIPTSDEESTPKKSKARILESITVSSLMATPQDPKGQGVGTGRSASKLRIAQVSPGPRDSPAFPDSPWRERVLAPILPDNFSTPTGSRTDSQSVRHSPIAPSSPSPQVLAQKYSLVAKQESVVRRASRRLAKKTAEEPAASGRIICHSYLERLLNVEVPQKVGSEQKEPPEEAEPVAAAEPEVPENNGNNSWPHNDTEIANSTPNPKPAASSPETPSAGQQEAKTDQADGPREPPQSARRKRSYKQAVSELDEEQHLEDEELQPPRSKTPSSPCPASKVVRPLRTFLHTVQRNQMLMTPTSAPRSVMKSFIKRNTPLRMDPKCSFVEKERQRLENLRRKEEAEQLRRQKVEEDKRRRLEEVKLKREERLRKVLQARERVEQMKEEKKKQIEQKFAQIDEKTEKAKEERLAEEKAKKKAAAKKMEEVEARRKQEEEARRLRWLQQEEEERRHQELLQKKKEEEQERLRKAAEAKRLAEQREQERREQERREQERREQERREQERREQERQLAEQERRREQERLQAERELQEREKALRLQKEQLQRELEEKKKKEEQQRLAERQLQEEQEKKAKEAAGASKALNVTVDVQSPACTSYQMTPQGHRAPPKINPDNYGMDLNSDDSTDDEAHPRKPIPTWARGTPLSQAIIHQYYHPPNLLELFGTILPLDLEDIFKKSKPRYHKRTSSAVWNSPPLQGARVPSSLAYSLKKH
# How it was run: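 The enzyme was AURKB/INCENP in a FRET-based homogeneous assay run to kit specifications, with ATP at 128 μM. […] Each IC50 came from a single determination, reported with its standard fitting error.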
# [3] = Half life in mouse liver microsomes at 1 uM by LC-MS analysis; format: ADME; conditions: liver microsomes
# [4] = Half life in rat liver microsomes at 1 uM by LC-MS analysis; format: ADME; conditions: liver microsomes
# [5] = Clearance in Sprague-Dawley rat at 1 mg/kg, iv by LC-MS/MS analysis; format: ADME, organism-based; set-up: dose 1 mg/kg, route intravenous; conditions: in vivo
# [6] = Half life in Sprague-Dawley rat at 1 mg/kg, iv by LC-MS/MS analysis; format: ADME, organism-based; set-up: dose 1 mg/kg, route intravenous; conditions: in vivo
# [7] = AUCinfinity in Sprague-Dawley rat at 1 mg/kg, iv by LC-MS/MS analysis; format: ADME, organism-based; set-up: time infinity, dose 1 mg/kg, route intravenous; conditions: plasma
# [8] = AUCinfinity in Sprague-Dawley rat at 5 mg/kg, po by LC-MS/MS analysis; format: ADME, organism-based; set-up: time infinity, dose 5 mg/kg, route oral; conditions: plasma
# [9] = Oral bioavailability in Sprague-Dawley rat at 5 mg/kg by LC-MS/MS analysis; format: ADME, organism-based; conditions: in vivo
# [10] = Half life in iv dosed dog; format: ADME, organism-based, Canis lupus familiaris; conditions: in vivo
# [11] = Oral bioavailability in dog; format: ADME, organism-based, Canis lupus familiaris; conditions: in vivo
# SW48 = test: Antitumor activity against human SW48 cells xenografted in CD-1 nude mouse assessed as tumor growth inhibition at 30 mg/kg, po qd administered for 21 days measured 3 times per week during compound dosing relative to vehicle-treated control; format: functional; conditions: SW48, 504 h, read-out: TGI
# How it was run: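 Randomization into groups (n = 7) at 80–120 mm³ mean tumor volume. Compound was given orally once daily for 21 days in 10% NMP/40% PEG400/50% DI water, top dose 30 mg/kg. Tumor volume (x²y/2) was taken three times weekly, and TGI was calculated against vehicle.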
# [12] = molecular target: Mast/stem cell growth factor receptor Kit (Homo sapiens, UniProt P10721); test: Inhibition of human cKit by millipore radiometric assay
# How it was run: (§1)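 Radiometric profiling against a 278-kinase panel was done with ATP at Km. Half-maximal inhibitory concentrations were then determined for the kinases most inhibited.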
# [13] = molecular target: Proto-oncogene tyrosine-protein kinase receptor Ret (Homo sapiens, UniProt P07949, V804M); test: Inhibition of human Ret V804M mutant by millipore radiometric assay; how it was run: as §1
# Chain of Proto-oncogene tyrosine-protein kinase receptor Ret (Homo sapiens, UniProt P07949, V804M) (P07949 29-1114 V804M limits assumed): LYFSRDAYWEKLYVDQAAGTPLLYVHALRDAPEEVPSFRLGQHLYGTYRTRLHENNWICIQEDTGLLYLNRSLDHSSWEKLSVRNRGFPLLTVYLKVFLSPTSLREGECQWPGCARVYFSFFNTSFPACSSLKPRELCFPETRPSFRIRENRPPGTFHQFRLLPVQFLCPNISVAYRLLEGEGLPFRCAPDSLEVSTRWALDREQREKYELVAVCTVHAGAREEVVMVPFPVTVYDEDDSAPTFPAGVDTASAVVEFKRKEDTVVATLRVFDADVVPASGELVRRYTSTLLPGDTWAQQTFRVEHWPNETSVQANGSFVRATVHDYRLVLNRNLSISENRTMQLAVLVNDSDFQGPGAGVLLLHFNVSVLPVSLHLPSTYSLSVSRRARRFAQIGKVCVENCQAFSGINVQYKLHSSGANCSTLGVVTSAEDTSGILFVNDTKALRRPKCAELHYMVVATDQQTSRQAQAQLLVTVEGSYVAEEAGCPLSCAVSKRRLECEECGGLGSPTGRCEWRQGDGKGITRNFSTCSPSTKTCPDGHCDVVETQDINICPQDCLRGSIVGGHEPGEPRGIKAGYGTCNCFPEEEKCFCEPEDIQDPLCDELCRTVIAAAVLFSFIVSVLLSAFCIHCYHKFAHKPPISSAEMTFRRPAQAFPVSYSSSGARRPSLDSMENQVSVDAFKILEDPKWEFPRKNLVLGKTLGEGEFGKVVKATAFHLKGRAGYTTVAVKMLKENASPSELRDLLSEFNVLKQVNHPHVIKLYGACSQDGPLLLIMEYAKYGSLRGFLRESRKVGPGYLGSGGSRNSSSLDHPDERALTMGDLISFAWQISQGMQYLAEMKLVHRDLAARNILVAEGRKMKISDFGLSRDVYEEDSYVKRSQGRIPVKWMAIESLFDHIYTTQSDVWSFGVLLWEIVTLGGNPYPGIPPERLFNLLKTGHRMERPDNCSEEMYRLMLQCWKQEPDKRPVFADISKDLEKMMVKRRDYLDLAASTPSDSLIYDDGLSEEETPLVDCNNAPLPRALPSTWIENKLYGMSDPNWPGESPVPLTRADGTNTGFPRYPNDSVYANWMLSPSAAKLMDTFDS
# [14] = molecular target: Proto-oncogene tyrosine-protein kinase receptor Ret (Homo sapiens, UniProt P07949); test: Inhibition of human Ret by millipore radiometric assay; how it was run: as §1
# Chain of Proto-oncogene tyrosine-protein kinase receptor Ret (Homo sapiens, UniProt P07949) (P07949 whole entry): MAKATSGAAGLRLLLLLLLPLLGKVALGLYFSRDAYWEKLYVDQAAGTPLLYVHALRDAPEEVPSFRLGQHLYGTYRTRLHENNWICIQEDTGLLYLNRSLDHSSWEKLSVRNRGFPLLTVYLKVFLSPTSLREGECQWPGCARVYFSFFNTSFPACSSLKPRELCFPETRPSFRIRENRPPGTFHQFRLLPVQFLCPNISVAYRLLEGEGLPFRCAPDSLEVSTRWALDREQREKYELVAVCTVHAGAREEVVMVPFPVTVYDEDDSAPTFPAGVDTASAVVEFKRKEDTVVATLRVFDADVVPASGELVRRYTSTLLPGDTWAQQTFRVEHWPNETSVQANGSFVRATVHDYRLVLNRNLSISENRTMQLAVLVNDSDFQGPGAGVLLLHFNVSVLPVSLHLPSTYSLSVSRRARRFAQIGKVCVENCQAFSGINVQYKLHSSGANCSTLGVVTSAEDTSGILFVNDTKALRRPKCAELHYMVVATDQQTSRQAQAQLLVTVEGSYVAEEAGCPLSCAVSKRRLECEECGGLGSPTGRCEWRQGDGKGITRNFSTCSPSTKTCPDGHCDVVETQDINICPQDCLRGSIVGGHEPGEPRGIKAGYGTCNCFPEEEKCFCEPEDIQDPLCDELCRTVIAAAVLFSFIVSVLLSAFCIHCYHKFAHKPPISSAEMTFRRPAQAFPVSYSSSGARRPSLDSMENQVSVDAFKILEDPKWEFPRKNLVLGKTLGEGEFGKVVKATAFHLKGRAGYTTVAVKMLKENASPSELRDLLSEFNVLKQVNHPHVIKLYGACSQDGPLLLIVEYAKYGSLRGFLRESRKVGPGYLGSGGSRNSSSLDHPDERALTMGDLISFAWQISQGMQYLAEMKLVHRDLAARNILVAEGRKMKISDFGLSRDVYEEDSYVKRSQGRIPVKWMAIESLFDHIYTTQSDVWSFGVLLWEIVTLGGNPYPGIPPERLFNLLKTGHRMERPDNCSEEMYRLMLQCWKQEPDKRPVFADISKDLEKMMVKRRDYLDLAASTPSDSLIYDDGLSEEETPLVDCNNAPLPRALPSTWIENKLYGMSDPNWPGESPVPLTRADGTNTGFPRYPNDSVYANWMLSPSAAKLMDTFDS
# [15] = molecular target: Mitogen-activated protein kinase 10 (Homo sapiens, UniProt P53779); test: Inhibition of human JNK3 by millipore radiometric assay; how it was run: as §1
# Chain of Mitogen-activated protein kinase 10 (P53779 whole entry): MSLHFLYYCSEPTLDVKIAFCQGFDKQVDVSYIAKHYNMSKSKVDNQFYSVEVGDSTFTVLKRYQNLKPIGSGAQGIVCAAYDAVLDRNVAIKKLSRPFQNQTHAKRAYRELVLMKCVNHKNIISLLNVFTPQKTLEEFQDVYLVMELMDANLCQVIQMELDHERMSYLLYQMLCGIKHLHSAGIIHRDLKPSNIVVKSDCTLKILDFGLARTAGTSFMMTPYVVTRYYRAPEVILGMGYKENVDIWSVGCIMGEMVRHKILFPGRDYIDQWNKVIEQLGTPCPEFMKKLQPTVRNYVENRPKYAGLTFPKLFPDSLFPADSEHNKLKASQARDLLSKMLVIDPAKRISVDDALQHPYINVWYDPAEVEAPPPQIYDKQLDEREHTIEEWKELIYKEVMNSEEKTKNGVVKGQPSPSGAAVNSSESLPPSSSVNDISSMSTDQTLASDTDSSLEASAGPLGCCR
# [16] = molecular target: Maternal embryonic leucine zipper kinase (Homo sapiens, UniProt Q14680); test: Inhibition of human MELK by millipore radiometric assay; how it was run: as §1
# Chain of Maternal embryonic leucine zipper kinase (Q14680 whole entry): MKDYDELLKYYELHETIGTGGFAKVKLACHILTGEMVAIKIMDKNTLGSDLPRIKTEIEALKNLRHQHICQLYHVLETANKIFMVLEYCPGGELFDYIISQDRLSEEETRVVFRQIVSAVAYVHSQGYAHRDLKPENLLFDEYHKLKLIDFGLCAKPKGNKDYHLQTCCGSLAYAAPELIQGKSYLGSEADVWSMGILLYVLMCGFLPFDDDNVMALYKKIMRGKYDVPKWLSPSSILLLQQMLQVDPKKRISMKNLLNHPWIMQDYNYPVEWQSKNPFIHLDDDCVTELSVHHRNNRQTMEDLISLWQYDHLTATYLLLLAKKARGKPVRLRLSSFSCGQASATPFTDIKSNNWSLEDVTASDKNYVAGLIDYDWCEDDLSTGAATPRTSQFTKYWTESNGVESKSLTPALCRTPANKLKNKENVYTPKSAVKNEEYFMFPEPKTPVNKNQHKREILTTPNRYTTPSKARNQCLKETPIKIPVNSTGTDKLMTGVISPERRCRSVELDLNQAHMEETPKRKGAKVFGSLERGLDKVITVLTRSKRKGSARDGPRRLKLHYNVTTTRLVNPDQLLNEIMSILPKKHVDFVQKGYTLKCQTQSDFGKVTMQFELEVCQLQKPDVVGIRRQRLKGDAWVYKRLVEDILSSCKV
# [17] = molecular target: T2, Aurora kinase B/Inner centromere protein; test: Inhibition of AURKB/INCENP (unknown origin) transfected in human HCT116 cells after 4 hrs by near infrared imager analysis; format: cell-based, HCT-116
# How it was run: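 HCT116 cells transfected with wild-type TTK were arrested with nocodazole (200 ng/mL, 17 h). They were pretreated with MG132 (15 μM, 30 min), then exposed to compound or DMSO for 4 h. Blots were probed for phospho-TTK (Thr12/Ser15), phospho-Aurora A (Thr288)/B (Thr232), TTK and GAPDH. Bands were quantified by near-infrared imaging, and EC50 was fitted.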
# A2780 = test: Cytotoxicity against human A2780 cells after 5 days by sulforhodamine B assay; format: functional; conditions: A2780, 120 h
# How it was run: (§2)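 Cancer lines were seeded at 800–6000 cells per well according to growth rate, 24 h before compound overlay. After culture, cells were fixed in situ and stained with sulforhodamine B. GI50 values were derived by curve fitting.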
# [18] = Cytotoxicity against human OV90 cells after 5 days by sulforhodamine B assay; format: functional; conditions: OV-90, 120 h; how it was run: as §2
# [19] = Cytotoxicity against human TOV21G cells after 5 days by sulforhodamine B assay; format: functional; conditions: 120 h; how it was run: as §2
# [20] = Cytotoxicity against human PC3 cells after 5 days by sulforhodamine B assay; format: functional; conditions: PC-3, 120 h; how it was run: as §2
# SK-MEL-5 = test: Cytotoxicity against human SK-MEL-5 cells after 5 days by sulforhodamine B assay; format: functional; conditions: SK-MEL-5, 120 h; how it was run: as §2
# SK-MEL-28 = test: Cytotoxicity against human SK-MEL-28 cells after 5 days by sulforhodamine B assay; format: functional; conditions: SK-MEL-28, 120 h; how it was run: as §2
# A549 = test: Cytotoxicity against human A549 cells after 5 days by sulforhodamine B assay; format: functional; conditions: A549, 120 h; how it was run: as §2
# HCT-116 = test: Induction of chromosome segregation defect in human HCT116 cells assessed as anaphase and telophase cells with lagging chromosomes at 500 nM incubated for 6 hrs post double thymidine block by DAPI staining-based immunofluorescence microscopic analysis (reference value: 19 +/- 2%); format: functional
# [21] = Plasma protein binding in rat; format: ADME, cell-free; conditions: read-out: PPB (converted)
# [22] = Plasma protein binding in dog; format: ADME, cell-free, Canis lupus familiaris; conditions: read-out: PPB (converted)
smiles,measurement,setting,value
O=C(N[C@@H](c1ccccn1)C1CC1)c1ccc2[nH]nc(-c3ccc(N4[C@H]5CC[C@H]4CC(O)C5)cc3)c2c1 (stereo in doubt; 75),IC50,[1],3.1 nM
same,IC50,[2],1300 nM
same,half-life at 1 µM,[3],> 1 h
same,half-life at 1 µM,[4],> 1 h
same,clearance,[5],66 mL/min/kg
same,half-life,[6],0.78 h
same,AUC(0-inf),[7],250 ng·h/mL
same,AUC(0-inf),[8],550 ng·h/mL
same,bioavailability,[9],44%
same,half-life,[10],1.2 h
same,bioavailability,[11],43%
same,inhibition in vivo at 30 mg/kg,SW48,66%
same,IC50,[12],> 30000 nM
same,IC50,[13],280 nM
same,IC50,[14],2800 nM
same,IC50,[15],68 nM
same,IC50,[16],160 nM
same,EC50,[17],> 6000 nM
same,GI50,A2780,20 nM
same,GI50,[18],30 nM
same,GI50,[19],16 nM
same,GI50,[20],60 nM
same,GI50,SK-MEL-5,20 nM
same,GI50,SK-MEL-28,210 nM
same,GI50,A549,24 nM
same,Activity,HCT-116,94%
same,fraction unbound,[21],0.069
same,fraction unbound,[22],0.114
